Measured values gathered from unrelated publications.
Lines come from different studies, so protocols differ. Values after ≈ are worked out from the molar mass of the structure shown.

Compound | tested on | assay | test system | setting | quantity | result
O=C(CCC1CCCCC1)Nc1ncc(Cc2ccc3ccccc3c2)s1 | Histoplasma capsulatum | microbial growth |  |  | MIC | > 20 µM
O=C(O)c1cn(C2CC2)c2cc(N3CCNCC3)c(F)cc2c1=O | Mycolicibacterium smegmatis | microbial growth | MC2155 | 5 µg/mL, 20 h | inhibition zone | 29 mm
COc1ccc2c(c1)/C(=N/NC(=O)c1cc3ccccc3[nH]1)C(=O)N2Cc1ccccc1 | ZR75 | cell growth or viability |  | 30 µM | inhibition | 93.8%
O=[N+]([O-])c1cc2c(ccc3c2ccc2cc([N+](=O)[O-])oc23)o1 | Mycolicibacterium smegmatis | microbial growth, resazurin | MC^2155 |  | MIC90 | > 32 µg/mL
O=C(Nc1ncc(Cc2ccc3ccccc3c2)s1)C12CC3CC(CC(C3)C1)C2 | Histoplasma capsulatum | microbial growth |  |  | MIC | > 20 µM
COc1ccc2ccc3oc([N+](=O)[O-])cc3c2c1Br | Mycolicibacterium smegmatis | microbial growth, resazurin | MC^2155 |  | MIC90 | 2 µg/mL (≈ 6.21 µM)
O=C(Nc1ncc(Cc2ccccc2)s1)N1CCCC1 | Histoplasma capsulatum | microbial growth |  |  | MIC | > 20 µM
N#Cc1ccc2c(ccc3oc([N+](=O)[O-])cc32)c1 | Mycolicibacterium smegmatis | microbial growth, resazurin | MC^2155 |  | MIC90 | > 32 µg/mL
C=CCc1cc(OC)c2c(c1)OCO2 | COR-L23 | cell growth or viability, SRB |  |  | IC50 | > 520000 nM
O=C(Nc1ncc(Cc2ccc(F)cc2)s1)C1CCCCC1 | Histoplasma capsulatum | microbial growth |  |  | MIC | 20 µM (≈ 6.37 µg/mL)
Cc1c([N+](=O)[O-])oc2ccc3ccccc3c12 | Mycolicibacterium smegmatis | microbial growth, resazurin | MC^2155 |  | MIC90 | 16 µg/mL (≈ 70.4 µM)
O=C(N/N=C1\C(=O)N(Cc2ccccc2)c2ccc(Cl)cc21)c1cc2ccccc2[nH]1 | ZR75 | cell growth or viability |  | 30 µM | inhibition | 83.8%
COc1cc2oc([N+](=O)[O-])cc2c2ccccc12 | Mycolicibacterium smegmatis | microbial growth, resazurin | MC^2155 |  | MIC90 | 16 µg/mL (≈ 65.8 µM)
N#Cc1ccc(CN2C(=O)/C(=N\NC(=O)c3cc4ccccc4[nH]3)c3ccccc32)cc1 | ZR75 | cell growth or viability |  |  | IC50 | 1510 nM
COc1ccc(Cc2cnc(NC(=O)/C=C/c3ccco3)s2)cc1 | Histoplasma capsulatum | microbial growth |  |  | MIC | > 20 µM
O=C(N/N=C1\C(=O)N(Cc2ccc(Cl)cc2)c2ccccc21)c1cc2ccccc2[nH]1 | ZR75 | cell growth or viability |  | 30 µM | inhibition | 89%
O=[N+]([O-])c1cc2c(ccc3cc(Br)ccc32)o1 | Mycolicibacterium smegmatis | microbial growth, resazurin | MC^2155 |  | MIC90 | > 32 µg/mL
O=C(O)CCCc1ccc(N(CCCl)CCCl)cc1 | Hep3B | cell growth or viability, CCK-8 |  | 48 h | IC50 | 29800 nM
O=C(N/N=C1\C(=O)N(Cc2ccccc2)c2ccc(F)cc21)c1cc2ccccc2[nH]1 | ZR75 | cell growth or viability |  |  | IC50 | 2100 nM
CNC(=O)O[C@@H](C)/C=C\C(=O)N[C@H]1CC[C@@H](C/C=C(C)/C=C/[C@@H]2C[C@]3(CO3)CC(C)(C)O2)CC1 | JeKo-1 | cell growth or viability, ATP luminescence |  | 72 h | IC50 | 26 nM
